# Measured values collected from several papers.
# Target: Tyrosine-protein kinase BTK (BTK, Homo sapiens, UniProt Q06187)
Compound,read-out,mode,technique,concentration,quantity,value
CC(C)(C)c1cc(C=C(C#N)C#N)cc(Br)c1O,enzyme activity,inhibitor,,0.5 µM,remaining activity,101%
Cn1cncc1[C@@](O)(COc1ccc(C#N)cc1-c1ccc(OC(F)(F)F)cc1)c1ccc(C#N)cc1,cell-free assay,,competition with immobilised ligand,1 µM,remaining binding,82%
O=c1[nH]c2ccccc2n1C1CCN(Cc2ccc(-c3[nH]c4cc5ncnc5cc4nc3-c3ccccc3)cc2)CC1,cell-free assay,,,0.5 µM,remaining signal,98.4%
C#Cc1n[nH]c2c(-c3cn(C(C)c4ccccn4)c(=O)[nH]c3=O)cc(F)cc12 (centres unmarked),enzyme activity,inhibitor,,1 µM,inhibition,1.7%
Cc1nn(C)cc1-c1nc2c(N3CCN(Cc4ccc(Cl)cc4)CC3)c(Cl)cnc2[nH]1,binding,,competition with immobilised ligand,1 µM,remaining binding,100%
N#CC1(c2ccccn2)CCN(Cc2cc(C(=O)O)c(=O)n3ccccc23)CC1,cell-free assay,,competition with immobilised ligand,1 µM,remaining binding,100%
Nc1ncc(-c2nc(N3CCOCC3)nc(N3CCOCC3)n2)c(C(F)F)n1,binding,,competition with immobilised ligand,10 µM,remaining binding,26%
COc1ncccc1-c1cnn2ccc(N3CCN(C(=O)OC(C)C)CC3)nc12,binding,,competition with immobilised ligand,1 µM,remaining binding,68%
